Converted amounts (≈) assume the structure as drawn.
Assays:
Rattus norvegicus [1] = assay: Secretion of phospholipid in Bile Fistula rats after the iv administration of compound, expressed as the residual secretion rate i; format: ADME, organism-based; conditions: in vivo
Summary of the method: (§1)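 Male Sprague-Dawley rats (300-330 g), urethane-anesthetized, bile duct cannulated. After 1 h baseline, sodium salt infused via femoral vein at 10 μmol/min/kg for 1 h; bile collected at 15-min intervals for 3 h. Flow measured gravimetrically; bile acids, cholesterol and phospholipid measured enzymatically. Smax and Tmax read from secretion-time plots; Rs is the rate at hour 3. Mean ± SD, n=6.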

Rattus norvegicus [2] = assay: Secretion of Bile in Bile Fistula rats after the iv administration of compound, expressed as the residual secretion rate i; format: ADME, organism-based; conditions: in vivo; summary of the method: as §1
cholylglycine hydrolase = assay: The compound was incubated with cholylglycine hydrolase and tested for determining the stability towards C-24 Deamination; format: ADME; conditions: cholylglycine hydrolase
Rattus norvegicus [3] = assay: Alkaline phosphatase in Bile Fistula rats after iv coinfusion of TCDCA and compound.; format: ADME, organism-based; conditions: in vivo
Summary of the method: (§2)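 Bile fistula Sprague-Dawley rats (200-250 g). TCDCA and test bile acid given as sodium salts, coinfused via jugular vein, each at 8 μmol/min/kg for 1 h. Bile collected at 30-min intervals for 3 h. Calcium, ALP and LDH in bile measured enzymatically; bile acid composition by HPLC (65% methanol, 15 mM ammonium acetate, pH 5.4). Mean ± SD.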

[4] = The compound was incubated with human stools and tested for determining the stability towards 7-dehydroxylation; format: ADME, organism-based
Summary of the method: (§3)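 Homogenized fresh human stool (500 mg) in 5 mL chopped meat-glucose medium; bile acid added at 0.05 mM final; 37 °C. Sampled at 0–72 h and stopped with 30% KOH. Bile acids recovered by C-18 solid-phase extraction, then analyzed by TLC and by HPLC with 75% methanol/15 mM ammonium acetate, pH 5.4.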

[5] = Water solubility was determined; format: ADME; conditions: read-out: WS
Summary of the method: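 Protonated form; measured on saturated solutions at pH 1.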

Rattus norvegicus [6] = assay: Secretion of phospholipid in Bile Fistula rats after the iv administration of compound, expressed as the maximum secretion rate i; format: ADME, organism-based; conditions: in vivo; summary of the method: as §1
Rattus norvegicus [7] = assay: Lactate dehydrogenase in Bile Fistula rats after iv coinfusion of TCDCA and compound.; format: ADME, organism-based; conditions: in vivo; summary of the method: as §2
Rattus norvegicus [8] = assay: Secretion of Bile acids in Bile Fistula rats after the iv administration of compound, expressed as the residual secretion rate; format: ADME, organism-based; conditions: in vivo; summary of the method: as §1
Rattus norvegicus [9] = assay: Secretion of Bile acids in Bile Fistula rats after the iv administration of compound, expressed as the maximum secretion rate i; format: ADME, organism-based; conditions: in vivo; summary of the method: as §1
Rattus norvegicus [10] = assay: Secretion of cholesterol in Bile Fistula rats after the iv administration of compound, expressed as the residual secretion rate; format: ADME, organism-based; conditions: in vivo; summary of the method: as §1
Rattus norvegicus [11] = assay: Calcium output in Bile Fistula rats after iv coinfusion of TCDCA and compound.; format: ADME, organism-based; conditions: in vivo; summary of the method: as §2
Rattus norvegicus [12] = assay: Maximum biliary secretion rate of bile acids after iv coinfusion in Bile fistula rats.; format: ADME, organism-based; conditions: in vivo; summary of the method: as §2
[13] = Partition coefficient (logP); format: physicochemical; conditions: octanol/water
Summary of the method: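 Octanol/water partition coefficient of the protonated species, calculated rather than measured.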

Rattus norvegicus [14] = assay: Secretion of Bile in Bile Fistula rats after the iv administration of compound, expressed as the maximum secretion rate; format: ADME, organism-based; conditions: in vivo; summary of the method: as §1
Rattus norvegicus [15] = assay: Bile flow in Bile Fistula rats after iv coinfusion of TCDCA and compound.; format: ADME, organism-based; conditions: in vivo; summary of the method: as §2
[16] = Critical Micellar concentration was determined; format: ADME
Summary of the method: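 Measured in water from surface tension, using the maximum bubble-pressure method.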

[17] = Relative lipophilicity was determined; format: physicochemical; conditions: C-18 reverse phase HPLC
Summary of the method: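 C-18 reverse-phase HPLC run isocratically at 0.9 mL/min. Mobile phase 65% (v/v) aqueous methanol with 2 mM ammonium acetate, pH 7, so that all bile acids are fully ionized.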

Rattus norvegicus [18] = assay: Maximum biliary secretion rate of TCDCA after iv coinfusion in Bile fistula rats.; format: ADME, organism-based; conditions: in vivo; summary of the method: as §2
Rattus norvegicus [19] = assay: Secretion of cholesterol in Bile Fistula rats after the iv administration of compound, expressed as the maximum secretion rate i; format: ADME, organism-based; conditions: in vivo; summary of the method: as §1
[20] = Critical micellar pH was determined
Summary of the method: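 20 mL of 50 mM bile salt solution titrated with 0.1 M HCl. CMpH is taken as the pH at which precipitate of the protonated form is first seen by turbidity at 500 nm. Confirmed by back-titration with 0.1 M NaOH until the suspension clears.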

[21] = Acidity constant was determined; format: ADME
[22] = The compound was incubated with human stools and tested for determining the stability towards C-24 Deamination; format: ADME, organism-based; conditions: in the assay text read “7-dehydroxylation” for “C-24 Deamination”; summary of the method: as §3
[23] = The compound was incubated with human stools and tested for determining the stability towards 7 dehydroxylation; format: ADME

| Compound | Rs (Rattus norvegicus [1]) [µM/min/kg] | Rs (Rattus norvegicus [2]) [mL/h/kg] | half-life (cholylglycine hydrolase) [h] | [ALP]max (Rattus norvegicus [3]) [IU/L] | solubility [5] [µM] | Smax (Rattus norvegicus [6]) [µM/min/kg] | [LDH]max (Rattus norvegicus [7]) [UI l-1] | Rs (Rattus norvegicus [8]) [µM/min/kg] | Smax (Rattus norvegicus [9]) [µM/min/kg] | Rs (Rattus norvegicus [10]) [nM/min/kg] | Smax (Rattus norvegicus [11]) | Smax (Rattus norvegicus [12]) [µM/min/kg] | logP [13] | Smax (Rattus norvegicus [14]) [mL/h/kg] | Smax (Rattus norvegicus [15]) [mL/h/kg] | CMC [16] [mM] | rK [17] | Smax (Rattus norvegicus [18]) [µM/min/kg] | Smax (Rattus norvegicus [19]) [nM/min/kg] | CMpH [20] | other results |
| --- | --- | --- | --- | --- | --- | --- | --- | --- | --- | --- | --- | --- | --- | --- | --- | --- | --- | --- | --- | --- | --- |
| CC(CCC(=O)N1CCC[C@@H]1C(=O)O)C1CC[C@H]2[C@@H]3[C@H](O)[C@H](O)C4C[C@H](O)CC[C@]4(C)[C@H]3CC[C@]12C (stereo not given in full) | 0.26 | 2.28 | > 72 | 34 | 60 (≈ 30.3 µg/mL) | 0.28 | 48 | 1.8 | 6 | 23 | 0.39 µM/min/kg | 3.41 | 3.71 | 3.6 | 6 | 30 | 0.85 | 5.07 | 52 | 6.6 | half-life [22]: > 72 h; pKa [21]: 3.9 |
| CO[C@H]1C[C@H](C(=O)O)N(C(=O)CCC(C)C2CC[C@H]3[C@@H]4[C@@H](O)CC5C[C@H](O)CC[C@]5(C)[C@H]4CC[C@]23C)C1 (stereo not given in full) | 0.12 | 2.64 | > 72 | 30 | 30 (≈ 15.6 µg/mL) | 0.28 | 14 | 0.8 | 11.1 | 12 | 0.71 µM/min/kg | 4.67 | 3.86 | 5.4 | 5.04 | 29 | 0.7 | 6.96 | 28 | 6.5 | half-life [4]: > 72 h; pKa [21]: 3.5 |
| C[C@H](CCC(=O)NCCS(=O)(=O)O)[C@H]1CC[C@H]2[C@@H]3[C@H](O)C[C@@H]4C[C@H](O)CC[C@]4(C)[C@H]3C[C@H](O)[C@]12C [TAUROCHOLIC ACID] |  |  | 4 |  |  |  |  |  |  |  |  |  |  |  |  |  |  |  |  |  | half-life [23]: 6 h |

Continued, in another order:

| Rs (Rattus norvegicus [1]) [µM/min/kg] | Rs (Rattus norvegicus [2]) [mL/h/kg] | half-life (cholylglycine hydrolase) [h] | [ALP]max (Rattus norvegicus [3]) [IU/L] | solubility [5] [µM] | Smax (Rattus norvegicus [6]) [µM/min/kg] | [LDH]max (Rattus norvegicus [7]) [UI l-1] | Rs (Rattus norvegicus [8]) [µM/min/kg] | Smax (Rattus norvegicus [9]) [µM/min/kg] | Rs (Rattus norvegicus [10]) [nM/min/kg] | Smax (Rattus norvegicus [11]) | Smax (Rattus norvegicus [12]) [µM/min/kg] | logP [13] | Smax (Rattus norvegicus [14]) [mL/h/kg] | Smax (Rattus norvegicus [15]) [mL/h/kg] | CMC [16] [mM] | rK [17] | Smax (Rattus norvegicus [18]) [µM/min/kg] | Smax (Rattus norvegicus [19]) [nM/min/kg] | CMpH [20] | Compound | other results |
| --- | --- | --- | --- | --- | --- | --- | --- | --- | --- | --- | --- | --- | --- | --- | --- | --- | --- | --- | --- | --- | --- |
| 0.09 | 3.06 | > 72 | 30 | 59 (≈ 28.9 µg/mL) | 0.2 | 71 | 1.6 | 7.9 | 28 | 0.38 µM/min/kg | 2.07 | 4.41 | 3.9 | 5.82 | 7 | 0.92 | 3.64 | 52 | 6 | CC(CCC(=O)N1CCC[C@H]1C(=O)O)C1CC[C@H]2[C@@H]3[C@@H](O)CC4C[C@H](O)CC[C@]4(C)[C@H]3CC[C@]12C (stereo not given in full) | half-life [4]: > 72 h; pKa [21]: 3.9 |
| 0.11 | 3 | > 72 | 32 | 113 (≈ 55.3 µg/mL) | 0.28 | 16 | 0.9 | 6 | 31 | 0.42 µmol/min/kg | 3.22 | 5.83 | 5.4 | 5.16 | 15 | 1.25 | 5.43 | 55 | 6 | CC(CCC(=O)N1CCC[C@@H]1C(=O)O)C1CC[C@H]2[C@@H]3[C@@H](O)CC4C[C@H](O)CC[C@]4(C)[C@H]3CC[C@]12C (stereo not given in full) | half-life [4]: > 72 h; pKa [21]: 3.9 |

Reference: ChEMBL document CHEMBL1129331, “Synthesis and physicochemical, biological, and pharmacological properties of new bile acids amidated with cyclic amino acids” (J Med Chem, 1996)
